For 3 compounds, Level (nM (mg of protein)-1) and tR results are on record in ChEMBL document CHEMBL1125378, “alpha-Methyl polyamines: metabolically stable spermidine and spermine mimics capable of supporting growth in cells depleted of polyamines” (J Med Chem, 1992).

The subject of data set [1] is L1210. Put plainly: Compound level in 72 hr DFMO (5 mM)-treated L1210 cells after exposure to 10 uM 1,12-dimethylspermine. The data set is classed as functional, cell-based. The settings on record: Mus musculus. The method in brief:
(§1)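 L1210 cells held in 5 mM DFMO for 72 h before polyamine addition and through a further 72 h, refed at 72 h; controls without DFMO cultured 72 h in total. Intracellular polyamines reported as nmol/mg protein (detection limit 0.2). Mean ± SD from at least four separate experiments.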

Data set [2] has as its system HT-29. Put plainly: Compound level in 72 hr DFMO (5 mM)-treated HT-29 cells after exposure to 25 uM 1,12-dimethylspermine. The data set is classed as functional, cell-based. The settings on record: Homo sapiens, in the assay text read “120 hr” for “72 hr”. Summed up: (§2)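 HT29 experiment B: 5 mM DFMO for 120 h before addition and throughout a further 96 h; refed at 96 h. Cells without DFMO cultured 96 h in total. Polyamines measured as nmol/mg protein (detection limit 0.2). SD from at least four separate experiments.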

The subject of data set [3] is SV3T3. In words: Compound level in 72 hr DFMO (5 mM)-treated SV3T3 cells after exposure to 1 uM 1,12-dimethylspermine. Particulars: Mus musculus.
The nature of data set [4]: Retention time was determined. In kind it is ADME.
In data set [5] the test system is HT-29. In words: Compound level in 72 hr DFMO (5 mM)-treated HT-29 cells after exposure to 10 uM 1,12-dimethylspermine. In kind it is functional, cell-based. The settings on record: Homo sapiens, in the assay text read “120 hr” for “72 hr”. Summed up: as §2
Data set [6] concerns SV3T3. Put plainly: Compound level in 96 hr DFMO (5 mM)-treated SV3T3 cells after exposure to 25 uM 1,12-dimethylspermine. The data set is classed as functional, cell-based. Particulars: Mus musculus.
The test system of data set [7] is SV3T3. Put plainly: Compound level in 96 hr DFMO (5 mM)-treated SV3T3 cells after exposure to 10 uM 1,12-dimethylspermine. In kind it is functional, cell-based. Particulars: Mus musculus.
In data set [8] the test system is HT-29. Put plainly: Compound level in 72 hr DFMO (5 mM)-treated HT-29 cells after exposure to 10 uM 1-methylspermidine. In kind it is functional, cell-based. Particulars: Homo sapiens. The method in brief:
(§3)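 HT29 cells pretreated with 5 mM DFMO for 120 h, then polyamine added and culture continued with DFMO for 72 h (experiment A); refed at 96 h. Cellular polyamine content given as nmol/mg protein (detection limit 0.2). SD from at least four separate experiments.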

Data set [9] deals with HT-29. In words: Compound level in 72 hr DFMO (5 mM)-treated HT-29 cells after exposure to 25 uM 1-methylspermidine. In kind it is functional, cell-based. Particulars: Homo sapiens. Summed up:
as §3

The subject of data set [10] is SV3T3. In words: Compound level in 72 hr DFMO (5 mM)-treated SV3T3 cells after exposure to 1 uM 1-methylspermidine. The settings on record: Mus musculus. In kind it is functional, cell-based. Summed up:
(§4)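 SV-3T3 fibroblasts (experiment A) held in 5 mM DFMO for 72 h before polyamine addition and throughout a further 72 h. Intracellular polyamines expressed as nmol/mg protein (detection limit 0.05). SD from at least four separate experiments, or duplicate where no SD is given.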

Data set [11] deals with HT-29. In words: Compound level in 72 hr DFMO (5 mM)-treated HT-29 cells after exposure to 10 uM 1-methylspermine. In kind it is functional, cell-based. Particulars: Homo sapiens. The method in brief:
as §3

Data set [12] concerns SV3T3. Put plainly: Compound level in 72 h DFMO (5 mM)-treated SV3T3 cells after exposure to 10 uM 1-methylspermidine. In kind it is functional, cell-based. The settings on record: Mus musculus. The method in brief: as §4
Data set [13] concerns L1210. Put plainly: Compound level in 72 hr DFMO (5 mM)-treated L1210 cells after exposure to 10 uM 1-methylspermidine. Particulars: Mus musculus. In kind it is functional, cell-based. Summed up:
as §1

The test system of data set [14] is SV3T3. In words: Compound level in 72 hr DFMO (5 mM)-treated SV3T3 cells after exposure to 10 uM 1-methylspermine. The data set is classed as functional, cell-based. Particulars: Mus musculus. Summed up:
as §4

Data set [15] deals with SV3T3. Put plainly: Compound level in 72 hr DFMO (5 mM)-treated SV3T3 cells after exposure to 25 uM 1-methylspermine. The data set is classed as functional, cell-based. The settings on record: Mus musculus. The method in brief:
as §4

The test system of data set [16] is SV3T3. Put plainly: Compound level in 72 hr DFMO (5 mM)-treated SV3T3 cells after exposure to 25 uM 1-methylspermidine. The settings on record: Mus musculus. In kind it is functional, cell-based. The method in brief:
as §4

Data set [17] relates to SV3T3. In words: Compound level in 72 hr DFMO (5 mM)-treated SV3T3 cells after exposure to 1 uM 1-methylspermine. In kind it is functional, cell-based. Particulars: Mus musculus. Summed up:
as §4

Data set [18] deals with HT-29. Put plainly: Compound level in 72 hr DFMO (5 mM)-treated HT-29 cells after exposure to 25 uM 1-methylspermine. The data set is classed as functional, cell-based. The settings on record: Homo sapiens. The method in brief:
as §3

Data set [19] relates to L1210. In words: Compound level in 72 hr DFMO (5 mM)-treated L1210 cells after exposure to 10 uM 1-methylspermine. In kind it is functional, cell-based. Particulars: Mus musculus. The method in brief: as §1

Structures are written as SMILES.

As to `CC(N)CCNCCCCNCCC(C)N` (configuration not stated), the Level (nM (mg of protein)-1) with L1210 [1] was found to be 61.9; in the data set with HT-29 [2], 17.3; in the data set on SV3T3 [3], 4.2; in the data set with HT-29 [5], 18.2; in the data set with SV3T3 [6], 24.8; with SV3T3 [7], 29.4. The tR in [4] is on record as 40.9 min.
On to `CC(N)CCNCCCCN` (configuration not stated), for which the Level (nM (mg of protein)-1) is 13.3 with HT-29 [8]; 16.8 with HT-29 [9]; 11.8 with SV3T3 [10]; 0.2 in the data set on HT-29 [11]; 26.8 in the data set with SV3T3 [12]; 67.2 with L1210 [13]. In addition, the Level (nM (mg of protein)-1) in the data set with SV3T3 [14] came to 2.7; in the data set with SV3T3 [7], 1.2; in the data set with SV3T3 [15], 0.4; with SV3T3 [16] it was 31.2; in the data set with SV3T3 [17], 0.6. The compound also displayed a tR in [4] of 34.5 min.
Turning to `CC(N)CCNCCCCNCCCN` (configuration not stated), the Level (nM (mg of protein)-1) in the data set on HT-29 [8] came out at 7.8; with HT-29 [9], 8.6; in the data set with SV3T3 [10], 2.4; in the data set on HT-29 [18] it was 24.2; in the data set with HT-29 [11], 21.3; in the data set on SV3T3 [12], 4.2. Moreover, the Level (nM (mg of protein)-1) stood at 7.8 in the data set on L1210 [13]; 33.7 in the data set with SV3T3 [14]; 33.1 with SV3T3 [15]; 63.4 with L1210 [19]; 4.4 in the data set on SV3T3 [16]; 11.8 in the data set with SV3T3 [17]. This compound showed a tR in data set [4] of 40.5 min.
